Converted amounts (≈) assume the structure as drawn. Bounds are passed on as bounds.

We go through two compounds from ChEMBL document CHEMBL1125605 (1991).

Common to all, as to format: functional
The subject of assay [1] is E6SM. The assay is described as follows: Concentration required to inhibit HSV-1 (KOS) induced cytopathogenicity in E6SM cells by 50%. The conditions noted are these: Homo sapiens.
Assay [2] has as its system E6SM. In words: Concentration required to inhibit HSV-1 (McIntyre) induced cytopathogenicity in E6SM cells by 50%. Particulars: Homo sapiens. Background: Cytopathic effects are the visible damage that an infection or toxin causes in cultured cells.
Assay [3] has as its system E6SM. The assay is described as follows: Concentration required to inhibit HSV-2(196) induced cytopathogenicity in E6SM cells by 50%. The conditions noted are these: Homo sapiens.
Assay [4] relates to E6SM. In words: Concentration required to cause a microscopically detectable alteration of normal cell morphology in E6SM cells. The conditions noted are these: Homo sapiens; read-out: MIC. The gist of the method: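 Uninfected E6SM human embryonic skin-muscle fibroblasts were exposed to compound and examined under the microscope. The value is the minimum concentration that caused a detectable alteration of normal cell morphology.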

Assay [5] has as its system E6SM. In words: Concentration required to inhibit HSV-1 (F) induced cytopathogenicity in E6SM cells by 50%. The conditions noted are these: Homo sapiens.
Assay [6] relates to E6SM. In words: Concentration required to inhibit HSV-2(G) induced cytopathogenicity in E6SM cells by 50%. Particulars: Homo sapiens.
Assay [7] concerns E6SM. In words: Concentration required to inhibit HSV-2(lyons) induced cytopathogenicity in E6SM cells by 50%. The conditions noted are these: Homo sapiens.
Assay [8] concerns E6SM. In words: Concentration required to inhibit TK-HSV-1 (B2006) induced cytopathogenicity in E6SM cells by 50%. The conditions noted are these: Homo sapiens.
Assay [9] has as its system E6SM. The assay is described as follows: Concentration required to inhibit TK-HSV-1 (VMW1837) induced cytopathogenicity in E6SM cells by 50%. The conditions noted are these: Homo sapiens.
Assay [10] has as its system E6SM. In words: oncentration required to inhibit VV induced cytopathogenicity in E6SM cells by 50%. Particulars: Homo sapiens.
Assay [11] deals with HEL. In words: Concentration required to cause 50% reduction in HEL cell growth. The conditions noted are these: Homo sapiens; read-out: MIC. The gist of the method: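 Cytotoxicity was measured as inhibition of growth of HEL human embryonic lung fibroblasts. The value is the compound concentration that reduced cell growth by 50%.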
Assay [12] relates to HEL. In words: Concentration required to inhibit CMV (Davis) induced cytopathogenicity in HEL cells by 50%. The conditions noted are these: Homo sapiens.
Assay [13] deals with HEL. The assay is described as follows: Concentration required to inhibit TK-VZV (07-1) induced cytopathogenicity in HEL cells by 50%. Particulars: Homo sapiens.
The test system of assay [14] is HEL. The assay is described as follows: Concentration required to inhibit TK-VZV (YSR) induced cytopathogenicity in HEL cells by 50%. The conditions noted are these: Homo sapiens.
The test system of assay [15] is HEL. In words: Concentration required to inhibit VZV (YS) induced cytopathogenicity in HEL cells by 50%. Particulars: Homo sapiens.
The test system of assay [16] is HEL. In words: Concentration required to inhibit VZV (oka) induced cytopathogenicity in HEL cells by 50%. Particulars: Homo sapiens.
The test system of assay [17] is HEL. The assay is described as follows: Concentration required to inhibit CMV (AD-169) induced cytopathogenicity in HEL cells by 50%. The conditions noted are these: Homo sapiens.
Assay [18] relates to E6SM. The assay is described as follows: Concentration required to inhibit VSV induced cytopathogenicity in E6SM cells by 50%. Particulars: Homo sapiens. The gist of the method: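 Antiviral assay in E6SM human embryonic skin-muscle fibroblasts, with cells infected by vesicular stomatitis virus (VSV) in microtiter plates. Virus-induced cytopathogenicity is assessed. The value is the compound concentration that reduces VSV-induced cytopathogenicity by 50%.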

As to `O=c1[nH]c(=O)n([C@H]2C[C@H](O)[C@@H](CO)O2)cc1-c1ccc(Cl)o1`, the MIC in assay [1] came to 0.2 µg/mL (≈ 0.608 µM); in assay [2], 0.4 µg/mL (≈ 1.22 µM); in [3], 150 µg/mL (≈ 456 µM); in assay [5] it was 0.2 µg/mL (≈ 0.608 µM); in [6] it was 150 µg/mL (≈ 456 µM); in assay [7], 150 µg/mL (≈ 456 µM). The MIC in assay [8] was 150 µg/mL (≈ 456 µM); in assay [9], 150 µg/mL (≈ 456 µM); in assay [10], 45 µg/mL (≈ 137 µM); in assay [12], greater than 100 µg/mL; in [13], greater than 100 µg/mL; in assay [14] it was greater than 100 µg/mL. Also, the MIC in [15] was 3 µg/mL (≈ 9.13 µM); in assay [16], 2.5 µg/mL (≈ 7.61 µM); in [17], greater than 100 µg/mL; in assay [18] it was greater than 200 µg/mL. Also, the minimum cytotoxic concentration (morphology alteration) in assay [4] is greater than 400 µg/mL. Besides, the CC50 (50% cell growth inhibitory concentration) in assay [11] came out at 105 µg/mL (≈ 319 µM).
For `O=c1[nH]c(=O)n([C@H]2C[C@H](O)[C@@H](CO)O2)cc1-c1ccc(Br)o1`, the MIC was 0.15 µg/mL (≈ 0.402 µM) in [1]; 0.2 µg/mL (≈ 0.536 µM) in assay [2]; 150 µg/mL (≈ 402 µM) in [3]; 0.1 µg/mL (≈ 0.268 µM) in assay [5]; 150 µg/mL (≈ 402 µM) in [6]; 300 µg/mL (≈ 804 µM) in assay [7]. Also, the MIC in assay [8] is 100 µg/mL (≈ 268 µM); in [10] it was 70 µg/mL (≈ 188 µM); in assay [12] it was greater than 100 µg/mL; in [13], greater than 100 µg/mL; in assay [14], greater than 100 µg/mL; in assay [15], 3 µg/mL (≈ 8.04 µM). The MIC is 3 µg/mL (≈ 8.04 µM) in [16], greater than 100 µg/mL in assay [17] and greater than 200 µg/mL in assay [18]. Besides, in assay [4], the minimum cytotoxic concentration (morphology alteration) is greater than 400 µg/mL. The CC50 (50% cell growth inhibitory concentration) in [11] is 125 µg/mL (≈ 335 µM).
